Assay results pooled from the literature.
Target: Aurora kinase C (AURKC, Homo sapiens, UniProt Q9UQB9)

O=C(O)[C@H]1[C@H](Cn2nnc3ccccc3c2=O)CC[C@@H]1C(=O)c1ccc(OCCC2CCOCC2)cc1
remaining binding (cell-free assay; competition with immobilised ligand; 1 µM): 79%

O=C(Nc1cnn(-c2csc(C(=O)NC3COC3)c2)c1)Nc1c(F)cccc1Cl
remaining activity (enzyme activity; inhibitor; 5 µM): 58.5%

Cc1ccc(C(=O)Nc2ccc(CN3CCN(C)CC3)c(C(F)(F)F)c2)cc1C#Cc1cnc2cccnn12
remaining activity (enzyme activity; 23.5 nM): 94%

CCC(=N\O)/C(C)=C/c1ccc(F)cc1
remaining binding (cell-free assay; competition with immobilised ligand; 1 µM): 80%

N#CCCc1ccc2c(c1)-c1[nH]c3ccc([N+](=O)[O-])cc3c1CC(=O)N2
remaining signal (cell-free assay; 0.5 µM): 83.6%

Cc1cnc(NC2CCOCC2)nc1-n1cnc(C(=O)NC(CN)c2cc(F)cc(Cl)c2)c1 (centres unmarked)
remaining activity (enzyme activity; inhibitor; radiometric; 1 µM): 67%

CC(C)CC(=O)N1CCc2nc(-c3ccc(Br)cc3)nc(N(C)Cc3ccccc3)c2C1
remaining binding (cell-free assay; competition with immobilised ligand; 0.1 µM): 100%

Nc1ncnc2occ(-c3ccc(NC(=O)Nc4cc(C(F)(F)F)ccc4F)cc3)c12
remaining signal (cell-free assay; 20 µM): 2.7%

CCCCN(CCCC)C(=O)CN1C[C@H](c2cc(OC)c3c(c2)OCO3)[C@@H](C(=O)O)[C@@H]1CC(C)(C)CCC
remaining binding (cell-free assay; competition with immobilised ligand; 1 µM): 100%

CN1CC(Oc2cnc(C#N)cc2-c2ccn3nc(NC(=O)C4CC4)cc3c2)C1
inhibition (enzyme activity; inhibitor; 1 µM): 3%

O=C(NCc1ncc(C(F)(F)F)cc1Cl)c1ccc2c(c1)C1(CCS(=O)(=O)CC1)[C@@H](C1CC1)N2S(=O)(=O)c1ccc(F)cc1
remaining binding (cell-free assay; competition with immobilised ligand; 1 µM): 80%

Cc1ccc(C(=O)NCc2ccsc2)cc1C#Cc1cn(C(C)C)c2ncnc(N)c12
activity vs control (enzyme activity; inhibitor; 1 µM): 81%

CC(C)(C)c1nc2c(s1)c1nc(N)ncc1c1ccc(NS(=O)(=O)c3c(F)cccc3F)c(F)c12
remaining activity (enzyme activity; inhibitor; radiometric; 1 µM): 104%

O=C1NC(=O)c2cc(Nc3ccc(F)cc3)c(Nc3ccc(F)cc3)cc21
remaining signal (cell-free assay; 0.5 µM): 90.8%

COc1cc2ncnc(Nc3ccc(Oc4ccccc4)cc3C)c2cc1OC
inhibition (enzyme activity; inhibitor; 1 µM): 1%

CC/C(=N\NC(=O)NCc1cccc(O)c1)c1ccc(O)c(C)c1O
inhibition (enzyme activity; inhibitor; 0.1 µM): 2.5%

CCN(CC)CCNC(=O)c1c(C)[nH]c(/C=C2\C(=O)Nc3ccc(Cl)cc32)c1C
remaining activity (enzyme activity; inhibitor; 0.5 µM): 74.7%

CCC(=O)N[C@@H]1CC[C@H](C(=O)N(C)c2ccc(-c3nc4ccccc4o3)cc2)C1
remaining binding (cell-free assay; competition with immobilised ligand; 1 µM): 100%

O=C1Nc2ccc(Cl)cc2C1=Cc1cc(Cl)c(O)c(Cl)c1
remaining signal (cell-free assay; 0.5 µM): 78.6%

C=CC(=O)Nc1cc(Nc2nccc(Nc3cc(Cl)c(F)cc3C(C)(C)O)n2)c(OC)cc1N1CC[C@@H](N(C)C)C1
inhibition (enzyme activity; inhibitor; 1 µM): 6%
